The text below walks through data of ChEMBL document CHEMBL3861953 (J Med Chem, 2016).

Broadly, the pIC50 is the negative decadic logarithm of the IC50, by convention in mol/L. The term MIC denotes the lowest concentration found to suppress growth.

The structures appear in SMILES notation. pIC50: −log10 of the molar value. ≈ marks a conversion by molar mass, not a printed value. Calls of active or inactive are those of the source. The calls are words filed in the database; no cut-off is given here.

Data set [1] has as its system Mycobacterium tuberculosis. In words: Inhibition of recombinant Mycobacterium tuberculosis InhA expressed in Escherichia coli Rosetta (DE3) pLysS at 30 uM using 2-trans-decenoyl-N-acetylcyste-amine as substrate measured for 120 sec in presence of NADH by spectrophotometric method. The essentials: (§1)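 His-tagged InhA purified by Ni-chelate then gel filtration. Assay at 25 °C in 30 mM PIPES, 150 mM NaCl, 1 mM EDTA, pH 6.8 with 200 µM trans-2-decenoyl-N-acetylcysteamine, 100 µM NADH, 1 µg enzyme. Initial rate of A340 decrease over 120 s. DMSO 0.1%; triplicates; triclosan positive control.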

Data set [2] is described as follows: Inhibition of recombinant Mycobacterium tuberculosis InhA expressed in Escherichia coli Rosetta (DE3) pLysS using 2-trans-decenoyl-N-acetylcyste-amine as substrate in presence of NADH by spectrophotometric method. The essentials:
as §1

Data set [3] concerns Mycobacterium marinum. In words: Antivirulence activity against Mycobacterium marinum assessed as Dictyostelium discoideum phagocytic plaque formation at 10 uM preincubated for 2 to 3 hrs followed by Dictyostelium discoideum addition measured after 5 to 9 days in presence of Klebsiella pneumoniae relative to control. The format is functional. Summed up:
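Mixed lawn of mid-log Mm pellet resuspended in equal volume of overnight non-virulent Kp culture diluted 10-5; 50 µl spread on SM agar containing compound (10 µM), dried 2-3 h, then 103 Dictyostelium cells added. Incubated 5-9 days at 25 °C; phagocytic plaque diameter scored 0-4 versus DMSO control.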

Data set [4] can be described thus: Toxicity against Dictyostelium discoideum at 10 uM.
In a further data set the test system is Klebsiella pneumoniae. In words: Toxicity against Klebsiella pneumoniae at 10 uM.
The test system of data set [5] is Mycobacterium marinum. In words: Antimycobacterial activity against LuxABCDE expressing Mycobacterium marinum measured after 48 hrs by luminescence based serial dilution assay. It is filed as functional. The essentials:
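LuxABCDE-expressing M. marinum was grown shaking at 32°C in 7H9 with OADC to OD600 0.8-1. 10^5 bacteria per well were exposed to compounds (submicromolar to submillimolar) in 7H9 with 0.5% v/v DMSO at 32°C. Luminescence was followed for 48 h, with amikacin 10 µM as control. MIC was the lowest concentration giving significant signal reduction versus DMSO control at 48 h.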

In a further data set the test system is Enterococcus faecalis. Description: Antimicrobial activity against Enterococcus faecalis ATCC 29212 assessed as inhibition of bacterial growth measured after 24 hrs using p-iodonitrotetrazolium violet by broth dilution method. It is filed as functional. As to conditions: ATCC 29212, 24 h. Summed up:
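E. faecalis ATCC 29212 in Mueller-Hinton broth. Compounds were taken up at 2 mg/ml in DMSO (stock) and doubling dilutions were made in MHB. Inoculum was 1-5 × 10^5 final, incubated 37°C for 24 h, with sterility, growth and DMSO solvent controls. Growth was read by reduction of INT (2 mg/ml solution, several hours) to formazan. MIC was the lowest concentration with no red-purple colour or visible turbidity.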
(In broth dilution the organism is exposed to a series of concentrations in liquid medium.)

[6] abbreviates: Mycobacterium marinum, 48 h, read-out: MIC.

As to `O=C(O)[C@@H](Cc1c[nH]c2ccccc12)N1C(=O)/C(=C/c2ccc(N(CCCl)CCCl)cc2)SC1=S`, the inhibition result in data set [1] was “Active”. Moreover, the pIC50 in data set [2] was 4.82. Further, in the data set on Mycobacterium marinum [3], the result was Active. Moreover, the Activity entry (in data set [4]; in the data set on Klebsiella pneumoniae) was “Non-Toxic” each time. Further, the MIC with Mycobacterium marinum [5] (setting [6]) was 18.3 µM (≈ 10 µg/mL).
For the molecule `CCCc1ccc(/C=C2\SC(=S)N([C@@H](Cc3c[nH]c4ccccc34)C(=O)O)C2=O)cc1`, in data set [1], the inhibition result is “Active”. Moreover, in data set [2], the pIC50 was 4.89. Also, the outcome in the data set with Mycobacterium marinum [3] was Active. For the same molecule, the Activity result (in data set [4]; in the data set on Klebsiella pneumoniae) was “Non-Toxic” in each case. The MIC in the data set with Mycobacterium marinum [5] (setting [6]) was 22.2 µM (≈ 10 µg/mL).
On to `CN(C)c1ccc(/C=C2\SC(=S)N([C@@H](Cc3c[nH]c4ccccc34)C(=O)O)C2=O)cc1` (stereo in doubt; 12) [listing 1 of 2 here], for which the pIC50 in data set [2] was 4.54. The molecule further came in with an MIC with Mycobacterium marinum [5] of 22.17 µM (≈ 10 µg/mL).
Consider `O=C(O)[C@H](Cc1c[nH]c2ccccc12)N1C(=O)/C(=C/c2ccc(Cl)cc2Cl)SC1=S`, for which, in data set [1], the inhibition result was “Active”. In data set [2], the pIC50 is 5.02. In the data set with Mycobacterium marinum [3], the result was Active. For the same molecule, the Activity result (in data set [4]; in the data set with Klebsiella pneumoniae) was “Non-Toxic” throughout. For the same molecule, the MIC in the data set with Mycobacterium marinum [5] (setting [6]) was found to be 21 µM (≈ 10 µg/mL).
Regarding `CN(C)c1ccc(/C=C2\SC(=S)N([C@@H](Cc3c[nH]c4ccccc34)C(=O)O)C2=O)cc1` (stereo in doubt; 12) [listing 2 of 2 here], in data set [1], the inhibition result was “Active”.
Regarding `Oc1cc(Cl)ccc1Oc1ccc(Cl)cc1Cl` [TRICLOSAN], the pIC50 in data set [2] was 5.21. Also, the MIC in the data set with Mycobacterium marinum [5] (setting [6]) stood at 8.63 µM (≈ 2.5 µg/mL).
`CC(C)C[C@H](C(=O)O)N1C(=O)/C(=C/c2ccc(N(C)C)c3ccccc23)SC1=S`: the inhibition result in data set [1] was “Active”.
On to `O=C(O)[C@H](Cc1c[nH]c2ccccc12)N1C(=O)/C(=C/c2ccc(Cl)cc2)SC1=S`, for which the inhibition result in data set [1] is “Active”. Besides, in data set [2], the pIC50 was 4.71. The result with Mycobacterium marinum [3] was Active. In addition, the Activity result (in data set [4]; in the data set with Klebsiella pneumoniae) was “Non-Toxic” each time. For the same molecule, the MIC in the data set on Mycobacterium marinum [5] (setting [6]) was determined as 21.1 µM (≈ 9.32 µg/mL).
With `Cc1ccc(/C=C2\SC(=S)N([C@@H](Cc3c[nH]c4ccccc34)C(=O)O)C2=O)c2ccccc12`, in data set [1], the inhibition result was “Active”. In addition, the MIC with Enterococcus faecalis was 2.6 µM (≈ 1.23 µg/mL); in the data set with Mycobacterium marinum [5] (setting [6]), 0.21 µM (≈ 0.0992 µg/mL). In addition, the pIC50 in data set [2] is 5.06. The result in the data set on Mycobacterium marinum [3] was Active. The Activity result (in data set [4]; in the data set on Klebsiella pneumoniae) was “Non-Toxic” throughout.
In the case of `O=C(O)[C@H](Cc1c[nH]c2ccccc12)N1C(=O)/C(=C/c2ccc(N(CCCl)CCCl)cc2)SC1=S`, the inhibition result in data set [1] was “Active”. The pIC50 in data set [2] was 4.91. For the same molecule, the result in the data set on Mycobacterium marinum [3] was Active. Besides, the Activity result (in data set [4]; with Klebsiella pneumoniae) was “Non-Toxic” each time. Moreover, in the data set on Mycobacterium marinum [5] (setting [6]), the MIC was 1.82 µM (≈ 0.998 µg/mL).
Turning to `CCCCC(C(=O)O)N1C(=O)/C(=C/c2ccc(N(C)C)c3ccccc23)SC1=S` (racemic), in data set [1], the inhibition entry was “Active”. In addition, in data set [2], the pIC50 was 4.61. Besides, the MIC with Mycobacterium marinum [5] (setting [6]) was determined as 2.33 µM (≈ 0.999 µg/mL).
Turning to `CCN(CC)c1ccc(/C=C2\SC(=S)N([C@@H](CC(C)C)C(=O)O)C2=O)cc1`, the inhibition entry in data set [1] was “Active”. The pIC50 in data set [2] is 4.65. Besides, the outcome with Mycobacterium marinum [3] was Active. In addition, the Activity result (in data set [4]; in the data set on Klebsiella pneumoniae) was “Non-Toxic” in each case. In addition, in the data set on Mycobacterium marinum [5] (setting [6]), the MIC stood at 2.46 µM (≈ 1 µg/mL).
Turning to `CC(C)C[C@@H](C(=O)O)N1C(=O)/C(=C/c2ccc(N(C)C)c3ccccc23)SC1=S`, the inhibition entry in data set [1] is “Active”.
As for `Cc1ccc(/C=C2\SC(=S)N([C@H](Cc3c[nH]c4ccccc34)C(=O)O)C2=O)c2ccccc12`, the inhibition entry in data set [1] is “Active”. Further, the figures for the MIC in the data set with Enterococcus faecalis and in the data set on Mycobacterium marinum [5] (setting [6]) were 5.2 µM (≈ 2.46 µg/mL) and 2.11 µM (≈ 0.997 µg/mL), respectively. In addition, in data set [2], the pIC50 is 4.96. In addition, the result with Mycobacterium marinum [3] was Active. Moreover, the Activity result (in data set [4]; in the data set with Klebsiella pneumoniae) was “Non-Toxic” throughout.
With `NCC[C@H](O)C(=O)N[C@@H]1C[C@H](N)[C@@H](O[C@H]2O[C@H](CN)[C@@H](O)[C@H](O)[C@H]2O)[C@H](O)[C@H]1O[C@H]1O[C@H](CO)[C@@H](O)[C@H](N)[C@H]1O` [AMIKACIN], the MIC in the data set with Mycobacterium marinum [5] (setting [6]) turned out to be 1.7 µM (≈ 0.996 µg/mL).
Consider `CN(C)c1ccc(/C=C2\SC(=S)N([C@@H](Cc3c[nH]c4ccccc34)C(=O)O)C2=O)c2ccccc12`, for which the inhibition entry in data set [1] is “Active”. For the same molecule, the pIC50 in data set [2] is 4.72. Moreover, the result in the data set with Mycobacterium marinum [3] was Active. Moreover, the Activity result (in data set [4]; in the data set with Klebsiella pneumoniae) was “Non-Toxic” in each case. For the same molecule, the MIC in the data set with Mycobacterium marinum [5] (setting [6]) is 1.99 µM (≈ 0.998 µg/mL).
For the molecule `CN(C)c1ccc(/C=C2\SC(=S)N([C@@H](Cc3c[nH]c4ccccc34)C(=O)O)C2=O)cc1` (stereo in doubt; 24) [listing 1 of 2 here], the pIC50 in data set [2] was 4.83. Also, the Activity entry (in data set [4]; in the data set with Klebsiella pneumoniae) was “Non-Toxic” each time. This molecule also had an MIC with Mycobacterium marinum [5] of 2.08 µM (≈ 0.939 µg/mL).
`O=C(O)[C@H](Cc1c[nH]c2ccccc12)N1C(=O)/C(=C/c2c3ccccc3c(Cl)c3ccccc23)SC1=S`: the inhibition result in data set [1] was “Active”. Also, the MIC in the data set on Enterococcus faecalis came to 0.57 µM (≈ 0.31 µg/mL); with Mycobacterium marinum [5] (setting [6]) it was 184 µM (≈ 100 µg/mL). Further, in data set [2], the pIC50 was 5.54. Moreover, in the data set with Mycobacterium marinum [3], the result was Active. Further, the Activity result (in data set [4]; with Klebsiella pneumoniae) was “Non-Toxic” throughout.
For the molecule `CCCc1ccc(/C=C2\SC(=S)N([C@H](Cc3c[nH]c4ccccc34)C(=O)O)C2=O)cc1`, in data set [1], the inhibition result is “Active”. For the same molecule, the pIC50 in data set [2] was 4.89. The result in the data set on Mycobacterium marinum [3] was Active. Moreover, the Activity entry (in data set [4]; with Klebsiella pneumoniae) was “Non-Toxic” each time. The MIC with Mycobacterium marinum [5] (setting [6]) was 55.5 µM (≈ 25 µg/mL).
As to `CN(C)c1ccc(/C=C2\SC(=S)N([C@@H](Cc3c[nH]c4ccccc34)C(=O)O)C2=O)cc1` (stereo in doubt; 24) [listing 2 of 2 here], the inhibition entry in data set [1] was “Active”. Besides, the result in the data set on Mycobacterium marinum [3] was Active.
As to `CC(C)CC(N1C(=O)/C(=C/c2ccc(N(C)C)c3ccccc23)SC1=S)P(=O)(O)O` (configuration not stated), the inhibition entry in data set [1] is “Active”. Moreover, in data set [2], the pIC50 was 4.72. In addition, the outcome with Mycobacterium marinum [3] was Active. The Activity result (in data set [4]; with Klebsiella pneumoniae) was “Non-Toxic” each time. For the same molecule, the MIC in the data set on Mycobacterium marinum [5] (setting [6]) worked out at 21.6 µM (≈ 10 µg/mL).
